Test results published in ChEMBL document CHEMBL1649165, “Activity profile in vitro of micafungin against Spanish clinical isolates of common and emerging species of yeasts and molds” (2009).
*1 amine or outer side, *2 acyl side, *3 side chain or, on linkers, in order; H or OH if unused. Where a SMILES comes first, the peptide text is derived from it. Bridges are numbered along the chain shown (N, C = ends). [ ]: non-standard residue; d: D form. The star is where a group is joined. hTyr(3S-OH,4S-OH,3'-OSO3H) = N[C@H](C(=O)O)[C@H](O)[C@@H](O)c1ccc(O)c(OS(=O)(=O)O)c1; Orn(4R-OH,5R-OH) = O=C([C@H](C[C@@H](O)[C@@H](O)N[*:3])N[*:1])[*:2]; Pro(3S-OH,4S-Me) = C[C@H]1CN[C@H](C(=O)O)[C@H]1O; X1 = CCCCCOc1ccc(-c2cc(-c3ccc(C(=O)*)cc3)no2)cc1; Gln(3R-OH) = NC(=O)C[C@@H](O)[C@H](N)C(=O)O; Hyp = O=C(O)[C@@H]1C[C@@H](O)CN1

Columns and labels:
Assay type in all cases: functional
Exophiala dermatitidis = assay: Antimicrobial activity against Exophiala dermatitidis by broth microdilution method
[1] = system: Kazachstania pintolopesii; assay: Antimicrobial activity against Candida pintolopesii by broth microdilution method; conditions: Arxiozyma pintolopesii
Outline: (§1)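 Clinical isolates from human patients, tested by broth microdilution using the AFST-EUCAST reference procedure for fermentative yeasts. The MIC was read per that reference method.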

[2] = Antimicrobial activity against Rhizopus microsporus by broth microdilution method
Outline: (§2)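 Filamentous fungus clinical isolates tested by the AFST-EUCAST reference broth microdilution method for moulds. For echinocandins, the endpoint was the minimum effective concentration: the lowest drug concentration giving aberrant hyphal growth, read with an inverted microscope.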

Ustilago = assay: Antimicrobial activity against Ustilago spp by broth microdilution method
Cladosporium = assay: Antimicrobial activity against Cladosporium spp. by broth microdilution method
Outline: (§3)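 Clinical mould isolates, tested by broth microdilution using the AFST-EUCAST reference method for filamentous fungi. For echinocandins, the endpoint was the minimum effective concentration: the lowest drug concentration giving aberrant hyphal growth, read with an inverted microscope.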

Fusarium verticillioides = assay: Antimicrobial activity against Fusarium verticillioides by broth microdilution method; outline: as §2
Aspergillus flavus = assay: Antimicrobial activity against Aspergillus flavus by broth microdilution method; outline: as §3
Aspergillus fumigatus = assay: Antimicrobial activity against Aspergillus fumigatus by broth microdilution method; outline: as §3
Rhizopus arrhizus = assay: Antimicrobial activity against Rhizopus oryzae by broth microdilution method; outline: as §2
Acremonium sp. = assay: Antimicrobial activity against Acremonium sp.by broth microdilution method; outline: as §3
Paecilomyces variotii = assay: Antimicrobial activity against Paecilomyces variotii by broth microdilution method; outline: as §2
Fusarium proliferatum = assay: Antimicrobial activity against Fusarium proliferatum by broth microdilution method; outline: as §3
Rhodotorula glutinis = assay: Antimicrobial activity against Rhodotorula glutinis by broth microdilution method
Outline: (§4)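 Nonfermentative yeast clinical isolates (Rhodotorula, Trichosporon) tested by broth microdilution. The EUCAST yeast recommendations were followed strictly, with one minor modification to improve growth. MIC was read as the endpoint.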

Candida metapsilosis = assay: Antimicrobial activity against Candida metapsilosis by broth microdilution method; conditions: Lodderomyces metapsilosis; outline: as §1
Hortaea werneckii = assay: Antimicrobial activity against Hortaea werneckii by broth microdilution method
Aspergillus ustus = assay: Antimicrobial activity against Aspergillus ustus by broth microdilution method; outline: as §3
Debaryomyces hansenii = assay: Antimicrobial activity against Candida famata by broth microdilution method; outline: as §1
Alternaria alternata = assay: Antimicrobial activity against Alternaria alternata by broth microdilution method; outline: as §3
Diutina rugosa = assay: Antimicrobial activity against Candida rugosa by broth microdilution method; outline: as §1
[3] = Antimicrobial activity against Hormographiella aspergillata by broth microdilution method; conditions: Coprinopsis cinerea; outline: as §2
Fusarium equiseti = assay: Antimicrobial activity against Fusarium equiseti by broth microdilution method; outline: as §3
Wickerhamomyces anomalus = assay: Antimicrobial activity against Candida pelliculosa by broth microdilution method; conditions: Hansenula anomala; outline: as §1
Trichosporon = assay: Antimicrobial activity against Trichosporon spp. by broth microdilution method; outline: as §4
Aspergillus terreus = assay: Antimicrobial activity against Aspergillus terreus by broth microdilution method; outline: as §3
Candida tropicalis = assay: Antimicrobial activity against Candida tropicalis by broth microdilution method; outline: as §1
Candida parapsilosis = assay: Antimicrobial activity against Candida parapsilosis by broth microdilution method; conditions: Lodderomyces parapsilosis; outline: as §1
Yarrowia lipolytica = assay: Antimicrobial activity against Yarrowia lipolytica by broth microdilution method
[4] = system: Cladophialophora bantiana; assay: Antimicrobial activity against Cladophialophora bantiana by broth microdilution method; outline: as §3
Coprinellus domesticus = assay: Antimicrobial activity against Hormographiella verticillata by broth microdilution method; outline: as §2
Candida orthopsilosis = assay: Antimicrobial activity against Candida orthopsilosis by broth microdilution method; conditions: Lodderomyces orthopsilosis; outline: as §1
Beauveria bassiana = assay: Antimicrobial activity against Beauveria bassiana by broth microdilution method; outline: as §3
Penicillium = assay: Antimicrobial activity against Penicillium spp. by broth microdilution method; outline: as §2
[5] = system: Cunninghamella bertholletiae; assay: Antimicrobial activity against Cunninghamella bertholletiae by broth microdilution method; outline: as §3
Nakaseomyces glabratus = assay: Antimicrobial activity against Candida glabrata by broth microdilution method; outline: as §1
Rhodotorula mucilaginosa = assay: Antimicrobial activity against Rhodotorula mucilaginosa by broth microdilution method; outline: as §4
Trichoderma = assay: Antimicrobial activity against Trichoderma spp. by broth microdilution method; outline: as §2
Saksenaea vasiformis = assay: Antimicrobial activity against Saksenaea vasiformis by broth microdilution method; outline: as §2
[6] = system: Meyerozyma guilliermondii; assay: Antimicrobial activity against Candida guilliermondii by broth microdilution method; outline: as §1
Trichosporon jirovecii = assay: Antimicrobial activity against Trichosporon jirovecii by broth microdilution method; conditions: Cutaneotrichosporon jirovecii; outline: as §4
Mucor = assay: Antimicrobial activity against Mucor spp.by broth microdilution method; outline: as §2
Trichosporon domesticum = assay: Antimicrobial activity against Trichosporon mycotoxinivorans by broth microdilution method; conditions: Apiotrichum domesticum
Outline: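 Spanish human clinical isolates were tested as nonfermentative yeasts by broth microdilution. The method strictly followed the EUCAST recommendations, with a minor modification to improve growth, and the read-out was the MIC.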

Trichosporon dermatis = assay: Antimicrobial activity against Trichosporon dermatis by broth microdilution method; conditions: Cutaneotrichosporon dermatis; outline: as §4
Aspergillus nidulans = assay: Antimicrobial activity against Aspergillus nidulans by broth microdilution method; outline: as §3
Trichosporon inkin = assay: Antimicrobial activity against Trichosporon inkin by broth microdilution method; outline: as §4
Aspergillus = assay: Antimicrobial activity against Aspergillus spp. by broth microdilution method; outline: as §3

CCCCCOc1ccc(-c2cc(-c3ccc(C(=O)N[C@H]4C[C@@H](O)[C@@H](O)NC(=O)[C@@H]5[C@@H](O)[C@@H](C)CN5C(=O)[C@H]([C@H](O)CC(N)=O)NC(=O)[C@H]([C@H](O)[C@@H](O)c5ccc(O)c(OS(=O)(=O)O)c5)NC(=O)[C@@H]5C[C@@H](O)CN5C(=O)[C@H]([C@@H](C)O)NC4=O)cc3)no2)cc1 [MICAFUNGIN] (X1-[Orn(4R-OH,5R-OH)]T[Hyp][hTyr(3S-OH,4S-OH,3'-OSO3H)][Gln(3R-OH)][Pro(3S-OH,4S-Me)]; lactam 1-C)
1 µg/mL: MIC90 (Candida parapsilosis) | MIC90 (Yarrowia lipolytica) | MIC90 [6]
0.12 µg/mL: MIC90 [1] | MIC50 (Acremonium sp.) | MIC90 (Candida metapsilosis) | MIC90 (Debaryomyces hansenii) | MIC90 (Diutina rugosa) | MIC90 (Wickerhamomyces anomalus) | MIC90 (Candida orthopsilosis) | MIC50 [6]
0.03 µg/mL: MIC50 (Exophiala dermatitidis) | MIC50 [1] | MIC50 (Cladosporium) | MIC50 (Aspergillus fumigatus) | MIC90 (Aspergillus fumigatus) | MIC50 (Paecilomyces variotii) | MIC90 (Paecilomyces variotii) | MIC50 (Candida metapsilosis) | MIC50 (Hortaea werneckii) | MIC50 (Debaryomyces hansenii) | MIC50 (Diutina rugosa) | MIC50 (Wickerhamomyces anomalus) | MIC50 (Aspergillus terreus) | MIC90 (Aspergillus terreus) | MIC50 (Candida tropicalis) | MIC90 (Candida tropicalis) | MIC50 (Yarrowia lipolytica) | MIC50 [4] | MIC50 (Candida orthopsilosis) | MIC50 (Penicillium) | MIC50 (Nakaseomyces glabratus) | MIC90 (Nakaseomyces glabratus) | MIC50 (Aspergillus nidulans)
> 16 µg/mL: MIC50 [2] | MIC90 [2] | MIC50 (Ustilago) | MIC90 (Ustilago) | MIC50 (Fusarium verticillioides) | MIC90 (Fusarium verticillioides) | MIC50 (Aspergillus flavus) | MIC90 (Aspergillus flavus) | MIC50 (Rhizopus arrhizus) | MIC90 (Rhizopus arrhizus) | MIC50 (Fusarium proliferatum) | MIC90 (Fusarium proliferatum) | MIC50 (Rhodotorula glutinis) | MIC90 (Rhodotorula glutinis) | MIC90 (Alternaria alternata) | MIC50 [3] | MIC90 [3] | MIC50 (Fusarium equiseti) | MIC90 (Fusarium equiseti) | MIC50 (Trichosporon) | MIC90 (Trichosporon) | MIC50 (Coprinellus domesticus) | MIC90 (Coprinellus domesticus) | MIC50 (Beauveria bassiana) | MIC90 (Beauveria bassiana) | MIC50 [5] | MIC90 [5] | MIC50 (Rhodotorula mucilaginosa) | MIC90 (Rhodotorula mucilaginosa) | MIC50 (Trichoderma) | MIC90 (Trichoderma) | MIC50 (Saksenaea vasiformis) | MIC90 (Saksenaea vasiformis) | MIC50 (Trichosporon jirovecii) | MIC90 (Trichosporon jirovecii) | MIC50 (Mucor) | MIC90 (Mucor) | MIC50 (Trichosporon domesticum) | MIC90 (Trichosporon domesticum) | MIC50 (Trichosporon dermatis) | MIC90 (Trichosporon dermatis) | MIC90 (Aspergillus nidulans) | MIC50 (Trichosporon inkin) | MIC90 (Trichosporon inkin)
0.06 µg/mL: MIC90 (Exophiala dermatitidis) | MIC90 (Cladosporium) | MIC90 (Hortaea werneckii) | MIC50 (Aspergillus ustus) | MIC90 [4] | MIC90 (Penicillium) | MIC50 (Aspergillus)
0.25 µg/mL: MIC90 (Acremonium sp.) | MIC90 (Aspergillus ustus) | MIC50 (Alternaria alternata) | MIC90 (Aspergillus)
0.5 µg/mL: MIC50 (Candida parapsilosis)
